Measurements reported in ChEMBL document CHEMBL4177752, “Discovery of Novel Schizocommunin Derivatives as Telomeric G-Quadruplex Ligands That Trigger Telomere Dysfunction and the Deoxyribonucleic Acid (DNA) Damage Response” (J Med Chem, 2018).
Active and inactive are the calls of the source. The rule behind the calls is not given here.

Assays:
A549 = assay: Antiproliferative activity against human A549 cells after 48 hrs by MTT assay; assay type: functional, cell-based; conditions: A549, 48 h
In short: (§1)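 Cells seeded at 5.0×10^3 per well and exposed to a range of compound concentrations for 48 h. MTT (2.5 mg/mL solution) was then added for 4 h, formazan was dissolved in DMSO, and OD was read at 570 nm. HL-60 was grown in RPMI-1640 with 10% FBS, the other lines in DMEM with 10% FBS, at 37 °C and 5% CO2. Triplicates; IC50 taken from mean OD versus concentration curves.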

[1] = Stabilization of F10T hairpin duplex DNA (unknown origin) assessed as change in melting temperature at 1 uM by FRET assay
In short: (§2)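 FRET melting: 0.2 µM F21T or F10T (FAM/TAMRA-labelled), with or without 1.0 µM ligand, in 10 mM Tris-HCl pH 7.4 with 60 mM KCl. Excitation 470 nm, emission 530 nm, read every 1 °C from 37–99 °C at 1 °C/min with a 30 s hold. ΔTm = Tm(DNA+ligand) − Tm(DNA).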

Quadruplex DNA [2] = assay: Binding affinity to HTG21 telomeric G-quadruplex DNA (unknown origin) by SPR method; assay type: nucleic-acid assay
In short: (§3)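 SPR: biotinylated HTG21 or hairpin DNA (200 nM) was folded in 50 mM Tris-HCl pH 7.4 with 100 mM KCl and captured to about 1,000 RU on an NLC chip against a blank reference cell. Ligand at 0.625–40 µM was injected at 25 µL/min (400 s association, 300 s dissociation) at 25 °C. The chip was regenerated with 1 M KCl and blank sensorgrams were subtracted.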

Quadruplex DNA [3] = assay: Stabilization of F21T telomeric G-quadruplex DNA (unknown origin) assessed as change in melting temperature at 1 uM by FRET assay; assay type: nucleic-acid assay; in short: as §2
HeLa = assay: Antiproliferative activity against human HeLa cells after 48 hrs by MTT assay; assay type: functional, cell-based; in short: as §1
[4] = Binding affinity to hairpin duplex DNA (unknown origin) by SPR method; in short: as §3
U2OS [5] = assay: Antiproliferative activity against human U2OS cells after 48 hrs by MTT assay; assay type: functional, cell-based; in short: as §1
HL-60 = assay: Antiproliferative activity against human HL60 cells after 48 hrs by MTT assay; assay type: functional, cell-based; conditions: HL-60, 48 h; in short: as §1
SiHa [6] = assay: Antiproliferative activity against human SiHa cells after 48 hrs by MTT assay; assay type: functional, cell-based; in short: as §1
Mus musculus = assay: Toxicity in BALB/C-nu/nu mouse xenografted with human SiHa cells assessed as decrease in body weight at 1 mg/kg, ip administered daily for 3 weeks measured everyday during compound dosing; assay type: organism-based; conditions: in vivo, 504 h
In short: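 SiHa cells (1×10^7 per 100 µL, serum-free DMEM) were injected subcutaneously. Grown tumors were divided into pieces and implanted into BALB/C-nu/nu mice. Caliper volume (1/2 × L × W²) and body weight were recorded daily; tumors were weighed at the end.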

Quadruplex DNA [7] = assay: Stabilization of F21T telomeric G-quadruplex DNA (unknown origin) at 1 uM in presence of non-fluorescent duplex DNA ds26 by FRET assay; assay type: nucleic-acid assay
In short: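 Competition FRET: 0.2 µM F21T with 1 µM ligand, plus or minus unlabelled duplex ds26 at 3 µM (15-fold) or 10 µM (50-fold), in 10 mM Tris-HCl pH 7.4 with 60 mM KCl. Melting monitored at 470/530 nm over 37–99 °C.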

[8] = Inhibition of telomerase (unknown origin) by TRAP-LIG assay; set-up: species or system Homo sapiens
[9] = Binding affinity to hairpin duplex DNA (unknown origin) at 40 uM by SPR method; in short: as §3
U2OS [10] = assay: Cell cycle arrest in human U2OS cells at 1 uM after 12 hrs by propidium iodide staining-based flow cytometric method; assay type: functional
In short: (§4)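 SiHa or U2OS cells (2.0×10^5 per well) were treated with compound or DMSO for 12 h, fixed in ice-cold 70% ethanol overnight, and stained with 50 µg/mL PI plus RNase A for 30 min at room temperature in the dark. 10,000 events were collected by flow cytometry to give the phase distribution.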

SiHa [11] = assay: Cell cycle arrest in human SiHa cells at 1 uM after 12 hrs by propidium iodide staining-based flow cytometric method; assay type: functional; in short: as §4
Quadruplex DNA [12] = assay: Stabilization of telomeric G-quadruplex DNA in human SiHa cells assessed as induction of DNA damage response by measuring gamma-H2AX foci formation per nucleus at 2 uM after 24 hrs by DAPI staining-based immunofluorescence method relative to control; assay type: cell-based
In short: (§5)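 Cells were treated 24 h with 2 µM compound or 0.1% DMSO, then fixed (4% paraformaldehyde), permeabilized (0.5% Triton X-100) and blocked (5% goat serum). Staining used BG4 (80 ng/µL, 37 °C 3 h) with anti-FLAG, and/or γ-H2AX, TRF2 or POT1 antibodies at 4 °C overnight. Alexa 488/555 secondaries and DAPI followed. Foci or co-localized foci per nucleus were counted by confocal microscopy; mean ± SEM, two-tailed unpaired t test.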

Quadruplex DNA [13] = assay: Stabilization of telomeric G-quadruplex DNA in human U2OS cells assessed as increase in BG4 foci per nucleus at 2 uM after 24 hrs by DAPI staining-based immunofluorescence method; assay type: cell-based; in short: as §5
Quadruplex DNA [14] = assay: Stabilization of telomeric G-quadruplex DNA in human SiHa cells assessed as increase in BG4 foci per nucleus at 2 uM after 24 hrs by DAPI staining-based immunofluorescence method relative to control; assay type: cell-based; in short: as §5

Row | IC50 (A549) | ΔTm [1] | Kd (Quadruplex DNA [2]) | ΔTm (Quadruplex DNA [3]) | IC50 (HeLa) | Kd [4] | IC50 (U2OS [5]) | IC50 (HL-60) | Activity (Quadruplex DNA [7]) | IC50 [8] | Activity [9] | Structure (SMILES) | IC50 (SiHa [6]) | Activity (Mus musculus) | Activity (U2OS [10]) | Activity (SiHa [11]) | Activity (Quadruplex DNA [12]) | Activity (Quadruplex DNA [13]) | Activity (Quadruplex DNA [14])
1 | 6 µM | 0.3 °C | 6.2 µM | 22.5 °C | 7.7 µM | 15 µM | 5.7 µM | 2.8 µM |  |  |  | CN(C)CCNc1cc2nc(/C=C3\C(=O)Nc4cc(N5CCN(C)CC5)c(F)cc43)[nH]c(=O)c2cc1F | 11.4 µM |  |  |  |  |  | 
2 | 1.4 µM | 0.2 °C | 8.8 µM | 21.4 °C | 2.8 µM | 16 µM | 5.3 µM | 2.9 µM |  |  |  | CN1CCN(c2cc3c(cc2F)/C(=C/c2nc4cc(NCCN5CCCCC5)c(F)cc4c(=O)[nH]2)C(=O)N3)CC1 | 4.4 µM |  |  |  |  |  | 
3 | 5.9 µM | 0.1 °C | 7.6 µM | 24.6 °C | 17.6 µM |  | 9 µM | 3.8 µM | Active | 12.3 µM | inactive | CN(C)CCCNc1cc2nc(/C=C3\C(=O)Nc4cc(N5CCN(C)CC5)c(F)cc43)[nH]c(=O)c2cc1F | 4.9 µM |  |  |  |  |  | 
4 | 2.3 µM | 0.2 °C | 7.4 µM | 20.6 °C | 10 µM |  | 7.6 µM | 5.4 µM |  |  | inactive | CCN(CC)CCCNc1cc2nc(/C=C3\C(=O)Nc4cc(N5CCN(C)CC5)ccc43)[nH]c(=O)c2cc1F | 2.8 µM |  |  |  |  |  | 
5 | 4.1 µM | 0.2 °C | > 40 µM | 18.6 °C | 17.4 µM |  | 6.4 µM | 3.6 µM |  |  | inactive | CN1CCN(c2ccc3c(c2)NC(=O)/C3=C\c2nc3cc(NCCN4CCCC4)c(F)cc3c(=O)[nH]2)CC1 | 10.9 µM |  |  |  |  |  | 

More lines, now with the values behind:

Row | Structure (SMILES) | IC50 (A549) | ΔTm [1] | Kd (Quadruplex DNA [2]) | ΔTm (Quadruplex DNA [3]) | IC50 (HeLa) | Kd [4] | IC50 (U2OS [5]) | IC50 (HL-60) | Activity (Quadruplex DNA [7]) | IC50 [8] | Activity [9] | IC50 (SiHa [6]) | Activity (Mus musculus) | Activity (U2OS [10]) | Activity (SiHa [11]) | Activity (Quadruplex DNA [12]) | Activity (Quadruplex DNA [13]) | Activity (Quadruplex DNA [14])
6 | CN(C)CCCNc1cc2nc(/C=C3/C(=O)Nc4cc(N5CCN(C)CC5)ccc43)n(C)c(=O)c2cc1F | 15.4 µM | 0.1 °C | 30 µM | 7.4 °C | 14 µM | > 40 µM | 12.5 µM | 30.6 µM |  |  |  | 14 µM |  |  |  |  |  | 
7 | COc1cccc2c1C(=O)c1c(O)c3c(c(O)c1C2=O)C[C@@](O)(C(=O)CO)C[C@@H]3O[C@H]1C[C@H](N)[C@H](O)[C@H](C)O1 [DOXORUBICIN] |  |  |  |  |  |  |  |  |  |  |  |  | Toxic |  |  |  |  | 
8 | CN(C)CCCNc1ccc2c(=O)[nH]c(/C=C3\C(=O)Nc4ccccc43)nc2c1 | 19.6 µM | 0.1 °C | > 40 µM | 8.4 °C | 42.5 µM |  | 20.4 µM | 4.1 µM | Active | > 40 µM | inactive | 27.6 µM |  | inactive | inactive | inactive | inactive | inactive
9 | CN(C)CCCNc1c2ccccc2nc2c1[nH]c1ccccc12 |  | 5.2 °C |  | 11.6 °C |  |  |  |  | inactive |  |  |  |  |  |  |  |  | 
10 | CN(C)CCCNc1cc2nc(/C=C3\C(=O)Nc4cc(N(C)CCCN(C)C)c(F)cc43)[nH]c(=O)c2cc1F | 14.3 µM | 0.3 °C | 18 µM | 18.2 °C | 7.1 µM |  | 8.3 µM | 6.5 µM |  |  | inactive | 2.9 µM |  |  |  |  |  | 
